ChEMBL document CHEMBL1142137 (Antimicrob Agents Chemother, 2007)
≈ marks a conversion by molar mass, not a printed value.

Experiments:
Streptococcus pneumoniae [1] = assay: Antibacterial activity against penicillin-resistant Streptococcus pneumoniae P-54988; type: functional
Outline: (§1)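 Tube dilution in Mueller-Hinton infusion broth with 5% sterile horse serum, using twofold antibiotic dilutions. Tubes were incubated 18 h at 37°C in 10% CO2-air. MIC was the lowest concentration with no turbidity visible to the naked eye.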

Streptococcus pneumoniae [2] = assay: Antibacterial activity against penicillin-resistant Streptococcus pneumoniae P-12698; type: functional; outline: as §1
Streptococcus pneumoniae [3] = assay: Antibacterial activity against penicillin-resistant Streptococcus pneumoniae P-15986; type: functional; outline: as §1
[4] = Cmax in leukopenic mouse with renal failure at 7 mg/kg, sc after 0.5 hrs; type: ADME, organism-based; parameters: dose 7 mg/kg, route subcutaneous; settings: in vivo
[5] = Cmax in leukopenic mouse with renal failure at 15 mg/kg, sc after 0.5 hrs; type: ADME, organism-based; parameters: dose 15 mg/kg, route subcutaneous; settings: in vivo
[6] = Cmax in leukopenic mouse with renal failure at 25 mg/kg, sc after 0.5 hrs; type: ADME, organism-based; parameters: dose 25 mg/kg, route subcutaneous; settings: in vivo
[7] = Cmax in human at 1 g, po after 0.5 hrs; type: ADME, organism-based; parameters: dose 1 g, route oral; settings: in vivo
[8] = Half life in leukopenic mouse with renal failure at 7 mg/kg, sc; type: ADME, organism-based; parameters: dose 7 mg/kg, route subcutaneous; settings: in vivo
Outline: (§2)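 Terminal t1/2 = ln 2/kel, kel from least-squares slope of linear portions of log concentration-time curve; data fitted to one-compartment open model, zero-order absorption, first-order elimination.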

[9] = Half life in leukopenic mouse with renal failure at 15 mg/kg, sc; type: ADME, organism-based; parameters: dose 15 mg/kg, route subcutaneous; settings: in vivo; outline: as §2
[10] = Half life in leukopenic mouse with renal failure at 25 mg/kg, sc; type: ADME, organism-based; parameters: dose 25 mg/kg, route subcutaneous; settings: in vivo; outline: as §2
[11] = Half life in human at 1 g, po; type: ADME, organism-based; settings: in vivo
[12] = AUC in leukopenic mouse with renal failure at 7 mg/kg, sc; type: ADME, organism-based; parameters: dose 7 mg/kg, route subcutaneous; settings: plasma
Outline: (§3)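 Uninfected female Swiss mice (6-7 weeks) made leukopenic with cyclophosphamide (150 mg/kg i.p. […] from 4 days pre-challenge) and given uranyl nitrate 6 mg/kg i.p. once, 4 days earlier. […] AUC0-24 by trapezoid method from one-compartment fit.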

[13] = AUC in leukopenic mouse with renal failure at 15 mg/kg, sc; type: ADME, organism-based; parameters: dose 15 mg/kg, route subcutaneous; settings: plasma; outline: as §3
[14] = AUC in leukopenic mouse with renal failure at 25 mg/kg, sc; type: ADME, organism-based; parameters: dose 25 mg/kg, route subcutaneous; settings: plasma; outline: as §3
[15] = AUC in human at 1 g, po; type: ADME, organism-based; settings: plasma
Mus musculus [16] = assay: T>MIC in leukopenic mouse with renal failure at 7 mg/kg, sc; type: ADME, organism-based; parameters: dose 7 mg/kg, route subcutaneous; settings: in vivo
Mus musculus [17] = assay: T>MIC in leukopenic mouse with renal failure at 15 mg/kg, sc; type: ADME, organism-based; parameters: dose 15 mg/kg, route subcutaneous; settings: in vivo
Mus musculus [18] = assay: T>MIC in leukopenic mouse with renal failure at 25 mg/kg, sc; type: ADME, organism-based; parameters: dose 25 mg/kg, route subcutaneous; settings: in vivo
Mus musculus [19] = assay: Effect on survival of Swiss mouse infected with penicillin-resistant Streptococcus pneumoniae P-54988 at 15 mg/kg, sc; type: functional; settings: route subcutaneous
Outline: (§4)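 Female Swiss albino mice, 6-7 weeks old, made leukopenic with cyclophosphamide 150 mg/kg ip daily ×3 from 4 days before challenge. Renal failure from one uranyl nitrate 6 mg/kg ip dose 4 days before challenge. Intratracheal inoculum of ~10^7 log-phase CFU under pentobarbital. […] 12-15 mice/group; deaths recorded daily for 10 days; Mantel-Haenszel comparison.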

Mus musculus [20] = assay: Effect on survival of Swiss mouse infected with penicillin-resistant Streptococcus pneumoniae P-12698 at 15 mg/kg, sc; type: functional; settings: route subcutaneous; outline: as §4
Mus musculus [21] = assay: Effect on survival of Swiss mouse infected with penicillin-resistant Streptococcus pneumoniae P-12698 at 25 mg/kg, sc; type: functional; settings: route subcutaneous; outline: as §4
Mus musculus [22] = assay: Effect on survival of Swiss mouse infected with penicillin-resistant Streptococcus pneumoniae P-15986 at 15 mg/kg, sc; type: functional; settings: route subcutaneous; outline: as §4
Streptococcus pneumoniae [23] = assay: Antibacterial activity against penicillin-susceptible Streptococcus pneumoniae P-52181
Mus musculus [24] = assay: Effect on survival of Swiss mouse infected with penicillin-susceptible Streptococcus pneumoniae P-52181 at 15 mg/kg, sc

CC1(C)S[C@@H]2[C@H](NC(=O)[C@H](N)c3ccc(O)cc3)C(=O)N2[C@H]1C(=O)O [AMOXICILLIN]
MIC (Streptococcus pneumoniae [1]): 2 µg/mL (≈ 5.47 µM)
MIC (Streptococcus pneumoniae [2]): 2 µg/mL (≈ 5.47 µM)
MIC (Streptococcus pneumoniae [3]): 4 µg/mL (≈ 10.9 µM)
Cmax [4]: 13000 ng/mL
Cmax [5]: 28000 ng/mL
Cmax [6]: 85000 ng/mL
Cmax [7]: 19000 ng/mL
half-life [8]: 1.6 h
half-life [9]: 1.6 h
half-life [10]: 1.7 h
half-life [11]: 1.5 h
AUC [12]: 46000 ng·h/mL
AUC [13]: 80000 ng·h/mL
AUC [14]: 227000 ng·h/mL
AUC [15]: 68000 ng·h/mL
T>MIC (Mus musculus [16]): 4 h
T>MIC (Mus musculus [17]): 4 h
T>MIC (Mus musculus [18]): 8 h
survival at 15 mg/kg (Mus musculus [19]): 81%
survival at 15 mg/kg (Mus musculus [20]): 50%
survival at 25 mg/kg (Mus musculus [21]): 57%
survival at 15 mg/kg (Mus musculus [22]): 82%
MIC (Streptococcus pneumoniae [23]): 0.03 µg/mL (≈ 0.0821 µM)
survival at 15 mg/kg (Mus musculus [24]): 83%
